In ChEMBL document CHEMBL1138306, “New antioxidant polyphenols from the medicinal mushroom Inonotus obliquus” (Bioorg Med Chem Lett, 2007):

Key:
Format in all cases: functional
[1] = Ratio of IC50 for drug to trolox for DPPH radical scavenging activity
[2] = Ratio of IC50 for drug to trolox for ABTS radical scavenging activity
Procedure, shortened: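 ABTS radical cation made from 7 mM aqueous ABTS stock reacted with 2.45 mM potassium persulfate, left 12 h in the dark. Radical solution mixed with samples in ethanol. Absorbance read at 734 nm up to 6 min after mixing. IC50 expressed relative to trolox.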

[3] = Antioxidant activity assessed as superoxide radical scavenging activity by xanthine oxidase method
Procedure, shortened: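 Superoxide generated by xanthine/xanthine oxidase in 50 mM potassium phosphate buffer (pH 7.8) containing 1 mM EDTA, 0.04 mM NBT, 0.18 mM xanthine and 250 mU/mL xanthine oxidase. Samples tested at a series of concentrations. Incubation 30 min at 37 C in the dark. Superoxide reduction of NBT to blue formazan used as read-out. IC50 determined.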

Compound	Ratio IC50 [1]	Ratio IC50 [2]	IC50 [3] [µM]
CC(=O)C1(O)C(c2cc3oc(=O)c4cc(O)c(O)cc4c3c(=O)o2)=Cc2cc(O)c(O)cc21 (stereo unspecified)	1.42	0.58	90.8
Cc1cc(=O)cc(-c2cc(O)c(O)cc2-c2c(O)cc(/C=C/c3ccc(O)c(O)c3)oc2=O)o1	0.82	0.65	97.6
O=C(O)/C=C/c1ccc(O)c(O)c1 [CAFFEIC ACID]	0.41	0.66	10.2
O=c1oc2cc(/C=C/c3ccc(O)c(O)c3)oc(=O)c2c2cc(O)c(O)cc12 [PHELLIGRIDIN D]	1.51	0.33	85.5
CC1=CC(=O)C2(O1)C(c1cc3oc(=O)c4cc(O)c(O)cc4c3c(=O)o1)=Cc1cc(O)c(O)cc12 (stereo unspecified) [PHELLIGRIDIN E]	1.57	0.4	120
O=C1C=C(/C=C/c2ccc(O)c(O)c2)OC12C(c1cc3oc(=O)c4cc(O)c(O)cc4c3c(=O)o1)=Cc1cc(O)c(O)cc12 (stereo unspecified) [PHELLIGRIDIN G]	1.48	0.43	92.3
O=c1oc(/C=C/c2ccc(O)c(O)c2)cc(O)c1-c1cc(O)c(O)cc1/C=C/c1cc2oc(=O)c3cc(O)c(O)cc3c2c(=O)o1 [PHELLIGRIDIN I]	1.45	0.43	93.6
